Measurements as given in article PMC4083110 (Molecular & Cellular Proteomics : MCP, 2014).

What was measured:
SHC1 SH2 domain = target: T1, SHC1 SH2 domain (Homo sapiens, UniProt P29353); experiment: FP saturation binding; settings: result in words
T1 sequence (P29353 488-579 limits assumed): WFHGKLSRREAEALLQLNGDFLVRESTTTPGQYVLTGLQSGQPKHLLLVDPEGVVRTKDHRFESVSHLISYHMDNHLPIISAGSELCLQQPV
Outline: (§1)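 Tandem SH2 proteins were kept with their linkers. Synthetic phosphotyrosine peptides were run in automated high-throughput FP saturation binding. Millipolarization was fitted to Pobs = Pmax·[Protein]/(KD+[Protein]) by least squares to give KD per protein/peptide pair.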

PLCG1 SH2 domains = target: T2, PLCG1 SH2 domains (Homo sapiens, UniProt P19174); experiment: FP saturation binding, construct not stated; settings: result in words
T2 sequence (P19174 550-756 limits assumed): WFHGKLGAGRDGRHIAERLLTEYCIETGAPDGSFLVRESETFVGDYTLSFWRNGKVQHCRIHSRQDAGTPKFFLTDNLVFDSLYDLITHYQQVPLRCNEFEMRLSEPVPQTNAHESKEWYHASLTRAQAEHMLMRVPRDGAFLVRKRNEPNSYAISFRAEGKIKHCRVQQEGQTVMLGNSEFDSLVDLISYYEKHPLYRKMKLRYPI
Outline: (§2)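 Multi-SH2 genes were used as tandem proteins that kept the linker residues. Automated high-throughput FP saturation binding was run against 178 synthetic phosphopeptides from RTK, GAB1 and androgen receptor tyrosine sites. Millipolarization readings were fitted to P_obs = Pmax·[Protein]/(K_D+[Protein]) by least squares regression to give K_D.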

Shp2/PTPN11 SH2 domain = target: T3, Shp2/PTPN11 SH2 domain (Homo sapiens, UniProt Q06124); experiment: FP saturation binding, construct not stated; settings: result in words
T3 sequence (Q06124 2-593): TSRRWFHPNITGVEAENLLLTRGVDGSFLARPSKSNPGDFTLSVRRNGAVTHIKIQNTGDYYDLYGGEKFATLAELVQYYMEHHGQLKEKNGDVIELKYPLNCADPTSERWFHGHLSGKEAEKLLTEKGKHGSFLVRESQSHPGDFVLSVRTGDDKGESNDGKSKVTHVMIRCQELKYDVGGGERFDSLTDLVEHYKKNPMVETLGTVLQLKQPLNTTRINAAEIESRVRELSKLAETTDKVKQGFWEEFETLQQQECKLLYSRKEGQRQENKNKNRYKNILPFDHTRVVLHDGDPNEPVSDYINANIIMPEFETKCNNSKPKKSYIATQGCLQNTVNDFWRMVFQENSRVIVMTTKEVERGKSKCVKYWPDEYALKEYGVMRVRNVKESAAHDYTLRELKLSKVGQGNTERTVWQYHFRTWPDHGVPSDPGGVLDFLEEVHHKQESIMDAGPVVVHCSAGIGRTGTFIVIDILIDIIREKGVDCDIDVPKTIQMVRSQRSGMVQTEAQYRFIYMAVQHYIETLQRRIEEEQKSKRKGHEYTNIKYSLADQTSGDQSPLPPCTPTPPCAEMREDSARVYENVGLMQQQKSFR
Outline: as §2

[1] = system: c-Src family kinase SH2 domains; experiment: FP saturation binding, domain family; set-up: species or system human; settings: result in words
Outline: as §2

SH2D1B SH2 domain = target: T4, SH2D1B SH2 domain (Homo sapiens, UniProt O14796); experiment: FP saturation binding; settings: result in words
T4 sequence (O14796 5-101 limits assumed): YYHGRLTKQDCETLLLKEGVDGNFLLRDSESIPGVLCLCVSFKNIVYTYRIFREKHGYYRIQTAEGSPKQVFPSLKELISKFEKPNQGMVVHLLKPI
Outline: as §2

[2] = system: PIK3R-derived SH2 domains; experiment: FP saturation binding, domain family; set-up: species or system human; settings: for recruitment of PIK3R (PI3KR) SH2 domains: FP, result in words
Outline: as §2

PLCG2 SH2 domains = target: T5, PLCG2 SH2 domains (Homo sapiens, UniProt P16885); experiment: FP saturation binding, construct not stated; settings: result in words
T5 sequence (P16885 532-735 limits assumed): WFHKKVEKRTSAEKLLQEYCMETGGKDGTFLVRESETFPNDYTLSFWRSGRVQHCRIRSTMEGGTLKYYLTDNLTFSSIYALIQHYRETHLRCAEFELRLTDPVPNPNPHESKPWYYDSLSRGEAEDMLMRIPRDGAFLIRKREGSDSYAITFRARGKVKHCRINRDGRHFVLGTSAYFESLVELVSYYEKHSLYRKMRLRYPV
Outline: as §2

CRKL SH2 domain = CRKL SH2 domain (Homo sapiens, UniProt P46109); experiment: FP saturation binding; settings: result in words
Sequence of CRKL SH2 domain (P46109 14-102 limits assumed): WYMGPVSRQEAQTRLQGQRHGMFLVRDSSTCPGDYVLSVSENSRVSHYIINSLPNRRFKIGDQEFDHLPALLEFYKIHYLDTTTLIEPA
Outline: as §2

CRK SH2 domain = CRK SH2 domain (Homo sapiens, UniProt P46108); experiment: FP saturation binding; settings: result in words
Sequence of CRK SH2 domain (P46108 13-118 limits assumed): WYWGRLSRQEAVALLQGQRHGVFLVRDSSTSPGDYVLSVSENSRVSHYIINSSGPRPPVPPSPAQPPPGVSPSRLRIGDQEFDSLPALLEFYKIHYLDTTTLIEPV
Outline: as §2

PIK3R3 SH2 domains = experiment: FP saturation binding, construct not stated; set-up: species or system human; settings: result in words
Outline: as §2

PIK3R1 SH2 domains = PIK3R1 SH2 domains (Homo sapiens, UniProt P27986); experiment: FP saturation binding, construct not stated; settings: result in words
Sequence of PIK3R1 SH2 domains (P27986 2-724): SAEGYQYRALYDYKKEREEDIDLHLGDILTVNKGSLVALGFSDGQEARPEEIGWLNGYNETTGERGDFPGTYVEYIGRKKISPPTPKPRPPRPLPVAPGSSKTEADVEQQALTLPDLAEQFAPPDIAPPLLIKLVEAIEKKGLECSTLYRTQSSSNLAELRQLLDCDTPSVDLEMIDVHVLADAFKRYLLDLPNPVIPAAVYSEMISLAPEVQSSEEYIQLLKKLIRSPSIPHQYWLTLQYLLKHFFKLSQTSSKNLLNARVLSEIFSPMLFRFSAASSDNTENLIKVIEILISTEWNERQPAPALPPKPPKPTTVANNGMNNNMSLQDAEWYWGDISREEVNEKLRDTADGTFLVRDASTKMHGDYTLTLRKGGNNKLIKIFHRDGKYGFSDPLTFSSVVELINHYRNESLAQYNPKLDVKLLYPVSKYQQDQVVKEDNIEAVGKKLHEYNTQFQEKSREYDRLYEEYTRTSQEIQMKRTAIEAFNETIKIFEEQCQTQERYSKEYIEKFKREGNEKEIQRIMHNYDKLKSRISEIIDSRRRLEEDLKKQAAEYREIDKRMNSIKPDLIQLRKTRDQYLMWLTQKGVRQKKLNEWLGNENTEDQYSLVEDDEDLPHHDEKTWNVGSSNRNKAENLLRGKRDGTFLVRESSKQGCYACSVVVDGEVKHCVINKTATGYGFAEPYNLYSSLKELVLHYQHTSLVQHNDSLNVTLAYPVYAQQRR
Outline: as §2

RASA1 SH2 domains = target: T6, RASA1 SH2 domains (Homo sapiens, UniProt P20936); experiment: FP saturation binding, construct not stated; settings: result in words
T6 sequence (P20936 181-441 limits assumed): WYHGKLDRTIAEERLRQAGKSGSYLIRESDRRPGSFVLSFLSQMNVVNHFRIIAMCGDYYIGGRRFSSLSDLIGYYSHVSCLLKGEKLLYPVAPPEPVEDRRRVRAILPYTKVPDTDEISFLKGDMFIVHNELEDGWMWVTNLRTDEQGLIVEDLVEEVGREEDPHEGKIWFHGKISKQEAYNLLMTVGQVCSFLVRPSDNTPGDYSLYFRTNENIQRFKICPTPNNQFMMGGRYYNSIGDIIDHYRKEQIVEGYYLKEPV
Outline: as §2

[3] = target: T7, SHC1 PTB domain (SHC1.PTB) (Homo sapiens, UniProt P29353); experiment: FP saturation binding; settings: result in words
T7 sequence (P29353 156-339 limits assumed): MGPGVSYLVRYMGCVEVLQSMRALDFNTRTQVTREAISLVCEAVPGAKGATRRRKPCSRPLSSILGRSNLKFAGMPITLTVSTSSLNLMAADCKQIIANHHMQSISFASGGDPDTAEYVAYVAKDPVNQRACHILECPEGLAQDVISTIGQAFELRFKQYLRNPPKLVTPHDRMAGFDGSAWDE
Outline: as §2

GRB2 SH2 domain = GRB2 SH2 domain (Homo sapiens, UniProt P62993); experiment: FP saturation binding; settings: result in words
Sequence of GRB2 SH2 domain (P62993 60-152 limits assumed): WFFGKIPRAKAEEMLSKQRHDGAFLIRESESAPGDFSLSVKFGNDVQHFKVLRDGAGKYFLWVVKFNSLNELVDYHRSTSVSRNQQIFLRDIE
Outline: as §1

GRAP2 SH2 domain = GRAP2 SH2 domain (Homo sapiens, UniProt O75791); experiment: FP saturation binding; settings: result in words
Sequence of GRAP2 SH2 domain (O75791 58-149 limits assumed): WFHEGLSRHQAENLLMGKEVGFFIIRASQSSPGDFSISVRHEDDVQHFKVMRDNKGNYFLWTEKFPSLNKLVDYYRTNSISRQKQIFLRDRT
Outline: as §1

SH2D1A SH2 domain = SH2D1A SH2 domain (Homo sapiens, UniProt O60880); experiment: FP saturation binding; settings: result in words
Sequence of SH2D1A SH2 domain (O60880 6-104 limits assumed): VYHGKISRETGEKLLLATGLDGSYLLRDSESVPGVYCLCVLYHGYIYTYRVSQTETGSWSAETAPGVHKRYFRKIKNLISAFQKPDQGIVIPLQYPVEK
Outline: as §2

[4] = system: tensin family SH2 domains; experiment: FP saturation binding, domain family; set-up: species or system human; settings: result in words
Outline: as §2

ERVDXVVVDQQKd [GAB1 Tyr(P)-689]
interaction with SHC1 SH2 domain (SHC1 SH2 domain): interactions were identified
recruitment of PLCG1 SH2 domains (PLCG1 SH2 domains): able to recruit
recruitment of Shp2/PTPN11 SH2 domain (Shp2/PTPN11 SH2 domain): unable to recruit
recruitment of c-Src family kinase SH2 domains [1]: able to recruit
recruitment of SH2D1B SH2 domain (SH2D1B SH2 domain): able to recruit
recruitment of PIK3R (PI3KR) SH2 domains [2]: able to recruit

NNYVXIDPTQLPd [c-Kit Tyr(P)-570]
recruitment of c-Src family kinase SH2 domains [1]: recruited

PIDYXFPPQKTCd [AR Tyr(P)-553]
recruitment of PLCG1 SH2 domains (PLCG1 SH2 domains): recruitment sites
recruitment of PIK3R (PI3KR) SH2 domains [2]: relatively high affinity
recruitment of PLCG2 SH2 domains (PLCG2 SH2 domains): recruitment sites

SQDCXDIPRAFPd [GAB1 Tyr(P)-406]
recruitment of CRKL SH2 domain (CRKL SH2 domain): CRKL SH2 domain interactions
recruitment of PLCG1 SH2 domains (PLCG1 SH2 domains): confirmed
recruitment of CRK SH2 domain (CRK SH2 domain): no CRK SH2 domain interactions

EYCCXGDLLNFLd [c-Kit Tyr(P)-675]
recruitment of c-Src family kinase SH2 domains [1]: recruited
recruitment of CRK SH2 domain (CRK SH2 domain): recruited

LDENXVPMNPNSd [GAB1 Tyr(P)-447]
recruitment of PIK3R3 (PIK3R3 SH2 domains): high affinity
recruitment of PIK3R1 (PIK3R1 SH2 domains): confirmed

VSISXDIPPTPGd [GAB1 Tyr(P)-307]
recruitment of RASA1 SH2 domains (RASA1 SH2 domains): confirmed
recruitment of PLCG1 SH2 domains (PLCG1 SH2 domains): confirmed
recruitment of CRK SH2 domain (CRK SH2 domain): no CRK SH2 domain interactions

FENSXIFDINTId [GAB1 Tyr(P)-83]
interaction with SHC1 SH2 domain (SHC1 SH2 domain): interactions were identified
interaction with SHC1 PTB domain [3]: interactions were observed

IGEHXVHVNATYd [c-Met Tyr(P)-1349]
recruitment of PLCG1 SH2 domains (PLCG1 SH2 domains): moderate affinity
recruitment of SH2D1B SH2 domain (SH2D1B SH2 domain): moderate affinity

VKPIXFHTQ [AR Tyr(P)-915]
recruitment of PLCG1 SH2 domains (PLCG1 SH2 domains): recruitment sites
recruitment of PLCG2 SH2 domains (PLCG2 SH2 domains): recruitment sites

LQPEXCPDPLYEd [c-Met Tyr(P)-1307]
recruitment of Shp2/PTPN11 SH2 domain (Shp2/PTPN11 SH2 domain): recruit
recruitment of PIK3R (PI3KR) SH2 domains [2]: moderate recruitment

TDSSXCIPTAGMd [GAB1 Tyr(P)-373]
interaction with SHC1 SH2 domain (SHC1 SH2 domain): interactions were identified
recruitment of PLCG1 SH2 domains (PLCG1 SH2 domains): confirmed
recruitment of CRK SH2 domain (CRK SH2 domain): no CRK SH2 domain interactions

SEENXVPMNPNLd [GAB1 Tyr(P)-627]
recruitment of PIK3R3 (PIK3R3 SH2 domains): high affinity
interaction with SHC1 SH2 domain (SHC1 SH2 domain): interactions were identified
recruitment of PIK3R1 (PIK3R1 SH2 domains): confirmed

QQMIXDSPPSRAd [GAB1 Tyr(P)-242]
recruitment of CRK SH2 domain (CRK SH2 domain): no CRK SH2 domain interactions

DITVXLLQGRRLd [c-Met Tyr(P)-1295]
recruitment of Shp2/PTPN11 SH2 domain (Shp2/PTPN11 SH2 domain): recruit

STNEXMDMKPGVd [c-Kit Tyr(P)-721]
midpoint dissociation constants ([2]; FP saturation binding, all PIK3R SH2 domains, in words): sub-micromolar
recruitment of PIK3R (PI3KR) SH2 domains [2]: highest affinity

LPIDXYFPPQKTd [AR Tyr(P)-551]
recruitment of PLCG1 SH2 domains (PLCG1 SH2 domains): recruitment sites
recruitment of PLCG2 SH2 domains (PLCG2 SH2 domains): recruitment sites

QEANXVPMTPGTd [GAB1 Tyr(P)-472]
recruitment of PIK3R3 (PIK3R3 SH2 domains): high affinity
recruitment of PIK3R1 (PIK3R1 SH2 domains): confirmed

EAALXKNLLHSKd [c-Kit Tyr(P)-703]
recruitment of GRB2 SH2 domain (GRB2 SH2 domain): detectably recruited
recruitment of GRAP2 SH2 domain (GRAP2 SH2 domain): detectably recruited

CVAPXPSLLSSEd [c-Met Tyr(P)-1365]
recruitment of RASA1 SH2 domains (RASA1 SH2 domains): interactions
recruitment of PLCG1 SH2 domains (PLCG1 SH2 domains): interactions
recruitment of Shp2/PTPN11 SH2 domain (Shp2/PTPN11 SH2 domain): recruit
recruitment of c-Src family kinase SH2 domains [1]: interactions
recruitment of SH2D1A SH2 domain (SH2D1A SH2 domain): interactions
recruitment of SH2D1B SH2 domain (SH2D1B SH2 domain): interactions
recruitment of tensin family SH2 domains [4]: interactions

PAEMXDIMKTCWd [c-Kit Tyr(P)-900]
recruitment of c-Src family kinase SH2 domains [1]: recruited

DSSLXNLPRSYSd [GAB1 Tyr(P)-259]
recruitment of CRKL SH2 domain (CRKL SH2 domain): CRKL SH2 domain interactions
recruitment of CRK SH2 domain (CRK SH2 domain): no CRK SH2 domain interactions

LPPPXQLINVPPd [GAB1 Tyr(P)-162]
interaction with SHC1 SH2 domain (SHC1 SH2 domain): unable to detect

VITEXCCYGDLLd [c-Kit Tyr(P)-672]
recruitment of c-Src family kinase SH2 domains [1]: recruited
recruitment of CRK SH2 domain (CRK SH2 domain): recruited

DPQDXLLLINCQd [GAB1 Tyr(P)-183]
interaction with SHC1 SH2 domain (SHC1 SH2 domain): interactions were identified
interaction with SHC1 PTB domain [3]: interactions were observed

PGNTXQIPRTFPd [GAB1 Tyr(P)-317]
recruitment of RASA1 SH2 domains (RASA1 SH2 domains): confirmed

DRIFXLVADSEEd [GAB1 Tyr(P)-95]
interaction with SHC1 SH2 domain (SHC1 SH2 domain): interactions were identified
recruitment of CRK SH2 domain (CRK SH2 domain): CRK SH2 domain recruitment

KLKRXAWKRRWFd [GAB1 Tyr(P)-24]
interaction with SHC1 PTB domain [3]: interactions were observed
recruitment of CRK SH2 domain (CRK SH2 domain): CRK SH2 domain recruitment

DVWSXGIFLWELd [c-Kit Tyr(P)-855]
recruitment of CRK SH2 domain (CRK SH2 domain): recruited
recruitment of tensin family SH2 domains [4]: recruited
